Screening results from PubChem.
The list is not random: actives were taken first. Their share in the collection is about 1.4%.
GSIS activator = primary screen for activators of insulin secretion dependent on glucose, INS-1E cells, GLuc reporter luminescence; activation, % at 16.6 µM; INS-1E GLuc reporter insulin secretion, 2-3 h; actives 0.61% (n = 370,000);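 active = lowest replicate activation of at least 40%, so every replicate reaches that level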;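 also: 0% = median of neutral control wells and 100% = median of IBMX positive control wells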
GSK3A inh = blocks human GSK-3 alpha kinase. P49840. ADP-Glo luminescence, 60 min. inhibition, % at 10 µM. actives 0.1% (n = 320,000). AID 2650;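 active = more than half of replicates show inhibition above 20%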;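 also: GST-tagged GSK-3 alpha with peptide substrate and 25 µM ATP; 0% = DMSO neutral wells and 100% = GW8510 positive control wells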
HIV Env fusion = inhibitors of HIV Env-mediated cell fusion. HeLa-JRFL Env/CEM21 cell fusion, luciferase. inhibition, % at 12.3 µM. actives 1.1% (n = 360,000);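 active = mean replicate inhibition score of at least 50 and every replicate individually at or above 50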;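 also: 0% = plate neutral controls and 100% = maraviroc near 300 nM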
CDK5 inh = CDK5/p35 (human) kinase inhibition; Q00535+Q15078; Recombinant CDK5/p35, ADP-Glo luminescence, 60 min; actives 0.01% (n = 330,000); inhibition, % at 10 µM;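 active = highest replicate inhibition of at least 50% and at least 75% of replicates reaching 50%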;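 also: plate controls were DMSO neutral control for no effect and GW8510 at 10 µM for full effect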
GSK3beta inhib = inhibitors of human GSK3beta kinase | actives 0.038% (n = 300,000) | AID 2097 | activity score (negative = inhibition), % at 10 µM | GST-GSK3beta kinase, ADP-Glo luminescence, 60 min; active compounds read low | P49841;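 active = more than half of replicate wells score below -50%, meaning over 50% inhibition versus plate controls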;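 also: 0% = median DMSO wells and -100% = median GW8510 positive control wells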
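Assay system: GST-fused GSK3beta enzyme, cell-free / Medium: Tris pH 7.5 buffer with MgCl2, DTT, BSA, heparin / Also added: peptide substrate plus 25 µM ATP (final) / Compound: 10 µM single point / Timing: kinase reaction with compound 60 min at room temperature / Detection: ADP-Glo luminescence / Benchmarks: DMSO neutral wells and GW8510 at 20 µM as positive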
STK33 kinase inh = blocks human STK33 kinase activity | Q9BYT3 | purified STK33, MBP phosphorylation, ADP-Glo luminescence | inhibition, % at 10 µM | actives 0.073% (n = 320,000) | AID 2661;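 active = inhibition at or above 25%, using the most active replicate where run in duplicate; inactive = inhibition below 25%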
Target sequence (Q9BYT3 whole entry, looked up): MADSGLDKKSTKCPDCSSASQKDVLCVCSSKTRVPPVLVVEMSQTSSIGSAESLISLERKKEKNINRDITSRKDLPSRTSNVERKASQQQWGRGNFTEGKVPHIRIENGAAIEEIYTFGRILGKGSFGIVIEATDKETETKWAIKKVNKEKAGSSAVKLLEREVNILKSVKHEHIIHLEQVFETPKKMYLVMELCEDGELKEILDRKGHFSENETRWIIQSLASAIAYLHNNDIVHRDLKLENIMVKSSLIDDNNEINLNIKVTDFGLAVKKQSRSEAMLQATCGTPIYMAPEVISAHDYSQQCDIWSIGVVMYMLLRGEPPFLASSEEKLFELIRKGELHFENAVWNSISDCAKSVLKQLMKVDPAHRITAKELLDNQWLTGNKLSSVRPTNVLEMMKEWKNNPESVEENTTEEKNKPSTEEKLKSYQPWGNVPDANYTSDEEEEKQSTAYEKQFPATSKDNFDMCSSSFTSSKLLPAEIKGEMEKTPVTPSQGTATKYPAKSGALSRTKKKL
The depositor's hits bear a star; x = no result given; [ ] = another dose, or the depositor's remark.

SMILES	GSIS activator	GSK3A inh	HIV Env fusion	CDK5 inh	GSK3beta inhib	STK33 kinase inh
C=C1C(=O)c2sccc2C(c2ccc(OC)c(OC)c2)C1COC(C)=O (configuration not stated)	115*	x	-51	-1	x	x
COc1ccc(C(=O)N=C2CCC(C#N)=C3c4cc(OC)c(OC)cc4CCN23)cc1	109*	7	2	x	-1	-1
O=C(C[C@@H]1CC[C@@H]2[C@H](COC[C@@H](O)CN2C(=O)Nc2ccccc2)O1)NC1Cc2ccccc2C1	-14	x	x	x	x	x
COC(=O)[C@@]1(C)[C@H]2C(=O)N(Cc3ccccc3)C(=O)[C@H]2[C@H]2CN=C(SCc3ccccc3)N21	-7	x	77*	1	x	x
O=C(O)c1c(NC(=O)N2CCOCC2)sc2c1CCCC2	62*	-2	21	0	4	-1
COc1ccc(NC(=O)N[C@H]2CC[C@H](CC(=O)NC3CCC3)O[C@H]2CO)cc1	13	x	-16[16.7 µM]	x	x	x
CCCCCC(O)(c1ccc(OCC)cc1)C(CN1CCOCC1)c1ccccc1 (configuration not stated)	-32	-2	59*	0	1	0
CCNC(=S)Nc1ccc2cn[nH]c2c1	0	20	-10	4	-31	31*
Cc1c(NC(=S)NC(=O)c2sc3ccccc3c2Cl)cccc1C(=O)O	63*	-3	-76	-4	0	-2
Cc1nn(Cc2ccc(Cl)cc2Cl)c(C)c1NC(=O)c1ccc(COc2cc(Cl)ccc2Cl)o1	x	-1	x	-1	1	0
COc1cc(C(=O)OCc2cc(=O)c(O)co2)ccc1OC(F)F	52*	0	-35	-1	-2	-1
CCCN(CC(=O)Nc1ccccc1OC)C(=O)c1cc(S(=O)(=O)NCc2ccccc2)ccc1C	-21	-2	35	1	-3	-2
Nc1nc(F)nc2c1ncn2[C@@H]1O[C@H](CO)[C@@H](O)[C@@H]1O	10	-1	62*	-2	3	-2
C[C@H]1CN([C@@H](C)CO)C(=O)c2cc(NS(=O)(=O)c3cccs3)ccc2O[C@H]1CN(C)S(=O)(=O)c1ccc(F)cc1	-9	x	12[16.7 µM]	x	x	x
CCCSc1ccc(-c2nn(-c3ccccc3)cc2/C=C(/C#N)C(=O)NCCCOC)cc1	50*	-1	25	-6	3	-1
CCC(=O)N(C)C[C@H]1Oc2cc(C#Cc3ccccc3)ccc2S(=O)(=O)N([C@H](C)CO)C[C@@H]1C	-20	x	15[16.7 µM]	x	x	x
CNC[C@@H]1Oc2ccc(NC(=O)C3CC3)cc2C(=O)N([C@@H](C)CO)C[C@H]1C	15	x	1[16.7 µM]	x	x	x
Cc1cccc(-n2ncc3c2CCCC3NC(=O)c2ccncc2)c1C (configuration not stated)	x	x	61*	x	x	x
CCCC(=O)N1CCC2(CC1)CN(C(=O)C1CCCCC1)[C@H](CO)c1[nH]c3cc(OC)ccc3c12	-3	x	x	x	x	x
CC1(C)Cc2nc(-c3ccccc3)nc(SCC(=O)N3CCOCC3)c2CO1	-9	-2	11	2	0	0
CN(C)C(=O)C[C@H]1C[C@@H]2c3cc(NS(=O)(=O)c4ccc(F)cc4)ccc3O[C@@H]2[C@@H](CO)O1	5	x	90*[16.7 µM]	x	x	x
CCNC(=O)C[C@@H]1CC[C@@H]2[C@H](COc3ccc(NC(=O)Nc4c(C)noc4C)cc3C(=O)N2C)O1	-2	x	-9[16.7 µM]	x	x	x
CCOC(=O)C1=C(c2ccccc2)c2ccccc2N(S(=O)(=O)C(F)(F)F)C1C(=O)OCC (configuration not stated)	-16	x	60*	2	x	x
C[C@@H]1CN([C@@H](C)CO)C(=O)c2cc(C#Cc3ccncc3)cnc2O[C@H]1CN(C)C(=O)CN(C)C	18	x	-14[16.7 µM]	x	x	x
COc1ccccc1-c1noc(CCCC(=O)NC2CCCC2)n1	18	0	6	0	5	-1
CCCC#Cc1ccc2c(c1)O[C@H](CN(C)S(=O)(=O)c1cccc(F)c1)[C@H](C)CN([C@@H](C)CO)S2(=O)=O	-7	x	64*[16.7 µM]	x	x	x
CCOC(=O)c1oc2cc(O)cc(C)c2c1C	40*	x	x	1	x	x
C[C@H]1CN([C@@H](C)CO)C(=O)c2cc(NC(=O)Nc3ccccc3)ccc2O[C@@H]1CN(C)S(=O)(=O)c1ccc(Cl)cc1	-17	x	x	x	x	x
N=C(N)c1ccc(N=Nc2c(O)ccc3c2[nH]c2ccccc23)cc1	47*	x	x	33	x	x
COc1cccc(/C=N/Nc2ccc(C(=O)O)cc2)c1O	0	16	86*	17	1	14
